Columns and labels:
[1] = molecular target: T1, Metabotropic glutamate receptor 5 (Rattus norvegicus, UniProt P31424); experiment: Displacement of [3H]methoxy-PEPY from rat mGluR5 expressed in human HEK-293 cells by liquid scintillation counting; type: cell-based, HEK293
Outline: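 Membranes from stable rat mGluR5-HEK293A cells (10 µg/well) incubated with 2 nM [3H]methoxy-PEPY in 50 mM Tris/0.9% NaCl, pH 7.4, with or without compound, 1 h at room temperature with shaking. Filtered on GF/B, washed three times, counted by liquid scintillation. Ki derived from fitted IC50; three experiments in duplicate.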

[2] = molecular target: T1, Metabotropic glutamate receptor 5; experiment: Antagonist activity at rat mGluR5 expressed in human HEK-293 cells assessed as inhibition of glutamate-induced intracellular calcium mobilization; type: functional, cell-based, HEK293
[3] = Octanol-phosphate buffer partition coefficient, log D of the compound at pH 7.4; type: physicochemical
Outline: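 Log D measured as partition of the [123I]-labelled compound between octanol and phosphate buffer pH 7.4.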

Rattus norvegicus = experiment: Analgesic activity in ip dosed rat post-operative pain model; type: functional

T1 sequence (P31424 whole entry): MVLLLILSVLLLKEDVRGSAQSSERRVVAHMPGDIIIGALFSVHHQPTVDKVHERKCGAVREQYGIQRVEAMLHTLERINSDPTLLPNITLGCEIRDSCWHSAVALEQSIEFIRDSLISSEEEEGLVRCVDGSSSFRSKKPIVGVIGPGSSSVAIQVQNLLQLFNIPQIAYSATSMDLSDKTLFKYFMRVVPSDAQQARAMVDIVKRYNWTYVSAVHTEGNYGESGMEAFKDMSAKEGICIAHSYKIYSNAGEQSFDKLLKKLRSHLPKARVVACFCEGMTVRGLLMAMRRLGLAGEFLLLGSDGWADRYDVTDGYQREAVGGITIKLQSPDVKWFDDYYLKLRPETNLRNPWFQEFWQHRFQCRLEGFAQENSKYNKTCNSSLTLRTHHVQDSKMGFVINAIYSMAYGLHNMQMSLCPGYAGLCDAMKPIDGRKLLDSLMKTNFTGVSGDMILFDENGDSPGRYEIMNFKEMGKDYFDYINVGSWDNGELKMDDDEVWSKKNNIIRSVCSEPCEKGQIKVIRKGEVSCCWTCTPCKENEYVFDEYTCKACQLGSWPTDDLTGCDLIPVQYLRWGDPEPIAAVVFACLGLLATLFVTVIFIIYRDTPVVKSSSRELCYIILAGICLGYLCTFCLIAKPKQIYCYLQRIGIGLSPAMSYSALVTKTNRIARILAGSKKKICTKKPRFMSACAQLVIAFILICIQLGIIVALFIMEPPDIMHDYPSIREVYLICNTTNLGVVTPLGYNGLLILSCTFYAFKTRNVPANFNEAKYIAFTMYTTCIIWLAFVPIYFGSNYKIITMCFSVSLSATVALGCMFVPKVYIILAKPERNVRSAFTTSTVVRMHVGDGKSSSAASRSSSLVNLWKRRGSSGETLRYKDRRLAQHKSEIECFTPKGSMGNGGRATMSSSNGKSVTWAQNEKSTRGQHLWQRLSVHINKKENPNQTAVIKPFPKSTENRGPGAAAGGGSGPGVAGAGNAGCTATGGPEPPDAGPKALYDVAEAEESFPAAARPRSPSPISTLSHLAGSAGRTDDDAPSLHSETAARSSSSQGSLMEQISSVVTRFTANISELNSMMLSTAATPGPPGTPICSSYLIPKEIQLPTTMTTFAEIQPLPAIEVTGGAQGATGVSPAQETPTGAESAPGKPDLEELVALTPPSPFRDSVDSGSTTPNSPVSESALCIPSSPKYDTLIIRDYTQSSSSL

With `Cc1nc(C#Cc2cc(C#N)cc([N+](=O)[O-])c2)cs1` the Ki [1] was 0.36 nM and the IC50 [2] was 2.63 nM.

Molecule `Cc1nc(C#Cc2cc(Br)cc([N+](=O)[O-])c2)cs1` has a Ki [1] of 0.93 nM and an IC50 [2] of 0.73 nM.

Work on `N#Cc1cc(I)cc(C#Cc2ccccn2)c1` yielded an IC50 [2] of 0.66 nM.

With `Cc1nc(C#Cc2cc(Cl)cc(C#N)c2)cs1` the Ki [1] was 0.127 nM and the IC50 [2] was 1.61 nM.

`Cc1nc(C#Cc2cc(Br)cc(C#N)c2)cs1` gave a Ki [1] of 0.106 nM and an IC50 [2] of 1.06 nM.

With `Cc1nc(C#Cc2cc(I)cc(C#N)c2)cs1` the Ki [1] was 2.14 nM and the IC50 [2] was 1.05 nM.

`Cc1nc(C#Cc2cc(F)cc([N+](=O)[O-])c2)cs1` showed a Ki [1] of 0.3 nM and an IC50 [2] of 0.61 nM.

With `Cc1nc(C#Cc2cc(I)cc([N+](=O)[O-])c2)cs1` the Ki [1] was 1.84 nM and the IC50 [2] was 1.75 nM.

Work on `Cc1nc(C#Cc2cc(F)cc(Br)c2)cs1` yielded a Ki [1] of 1.06 nM and an IC50 [2] of 1.11 nM.

For `Cc1nc(C#Cc2cc(Br)cc(Br)c2)cs1`, the Ki [1] was 0.69 nM and the IC50 [2] was 1.45 nM.

With `Cc1cccc(C#Cc2cc(C#N)cc([N+](=O)[O-])c2)n1` the IC50 [2] was 3.68 nM.

With `Cc1cccc(C#Cc2cc(Br)cc([N+](=O)[O-])c2)n1` the IC50 [2] was 0.63 nM.

Work on `Cc1cccc(C#Cc2cc(Cl)cc(C#N)c2)n1` yielded an IC50 [2] of 1.22 nM.

Work on `Cc1cccc(C#Cc2cc(F)cc(C#N)c2)n1` yielded an IC50 [2] of 1.22 nM.

`Cc1cccc(C#Cc2cc(I)cc(C#N)c2)n1` gave an IC50 [2] of 0.71 nM.

For `Cc1ccc(C#Cc2cc(C#N)cc([N+](=O)[O-])c2)nc1`, the IC50 [2] was 2.64 nM.

In the case of `Cc1ccc(C#Cc2cc(Br)cc([N+](=O)[O-])c2)nc1`, the IC50 [2] is reported as 7.36 nM.

Molecule `Cc1ccc(C#Cc2cc(Cl)cc(C#N)c2)nc1` has an IC50 [2] of 1.22 nM.

For `Cc1ccc(C#Cc2cc(F)cc(C#N)c2)nc1`, the IC50 [2] was 0.32 nM.

In the case of `Cc1ccc(C#Cc2cc(Br)cc(C#N)c2)nc1`, the IC50 [2] is reported as 1.02 nM.

`N#Cc1cc(C#Cc2ccccn2)cc([N+](=O)[O-])c1` gave an IC50 [2] of 1.32 nM.

`O=[N+]([O-])c1cc(Br)cc(C#Cc2ccccn2)c1` gave an IC50 [2] of 0.39 nM.

In the case of `N#Cc1cc(Cl)cc(C#Cc2ccccn2)c1`, the IC50 [2] is reported as 1.03 nM.

In the case of `O=[N+]([O-])c1cc(F)cc(C#Cc2ccccn2)c1`, the IC50 [2] is reported as 0.66 nM.

For `O=[N+]([O-])c1cc(I)cc(C#Cc2ccccn2)c1`, the IC50 [2] was 2.09 nM.

`Cc1cccc(C#Cc2cc([123I])cc(C#N)c2)n1` showed a logD [3] of 2.3.

`Cc1nc(C#Cc2cc(F)cc(C#N)c2)cs1` showed a Ki [1] of 0.36 nM and an IC50 [2] of 1.89 nM.

For `Cc1cccc(C#Cc2ccccc2)n1`, the ED50 (Rattus norvegicus) was 15 mg/kg.
